≈ marks a conversion by molar mass, not a printed value.
Experiments:
Format in all cases: functional
Klebsiella aerogenes = experiment: Tested in vitro for antibacterial activity against Aerobacter aerogenes
Summary of the method: (§1)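 MICs determined by twofold agar dilution in nutrient agar with 0.2% yeast extract. Organisms were inoculated onto the plates with a Steers multiple inoculator.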

Aspergillus niger = experiment: Tested for antifungal activity against Aspergillus niger
[1] = test system: Bordetella bronchiseptica; experiment: Tested in vitro for antibacterial activity against Bordetella bronchiseptica; summary of the method: as §1
Escherichia coli = experiment: Tested in vitro for antibacterial activity against Escherichia coli; summary of the method: as §1
Klebsiella pneumoniae = experiment: Tested in vitro for antibacterial activity against Klebsiella pneumoniae; summary of the method: as §1
Proteus vulgaris = experiment: Tested in vitro for antibacterial activity against Proteus volgaris; summary of the method: as §1
Pseudomonas aeruginosa = experiment: Tested in vitro for antibacterial activity against Pseudomonas aeruginosa; summary of the method: as §1
Staphylococcus aureus = experiment: Tested in vitro for antibacterial activity against Staphylococcus aureus; summary of the method: as §1
Alternaria solani = experiment: Tested for antifungal activity against Alternaria solani
Aureobasidium pullulans = experiment: Tested for antifungal activity against Pullaria pullulans

Row | MIC (Klebsiella aerogenes) [µg/mL] | MIC (Aspergillus niger) [µg/mL] | MIC [1] [µg/mL] | MIC (Escherichia coli) [µg/mL] | MIC (Klebsiella pneumoniae) [µg/mL] | MIC (Proteus vulgaris) [µg/mL] | MIC (Pseudomonas aeruginosa) [µg/mL] | MIC (Staphylococcus aureus) [µg/mL] | MIC (Alternaria solani) [µg/mL] | MIC (Aureobasidium pullulans) [µg/mL] | Structure (SMILES)
1 | > 100 | 50 (≈ 199 µM) | 100 (≈ 398 µM) | 100 (≈ 398 µM) | 50 (≈ 199 µM) | 6.3 (≈ 25.1 µM) | > 100 | 12.5 (≈ 49.7 µM) | 6.3 (≈ 25.1 µM) |  | CC1=CC(=O)[C@@]2(O[C@@H]2C(=O)CC(C)C)C(=O)N1C
2 | > 100 | > 100 | > 100 | 50 (≈ 256 µM) | > 100 | > 100 | 50 (≈ 256 µM) | 100 (≈ 512 µM) | > 100 | > 100 | CC(=O)[C@H]1O[C@@]12C(=O)C=C(C)NC2=O
3 | 100 (≈ 421 µM) | > 100 | 50 (≈ 211 µM) | 50 (≈ 211 µM) | 6.3 (≈ 26.6 µM) | 6.3 (≈ 26.6 µM) | > 100 | 6.3 (≈ 26.6 µM) | 50 (≈ 211 µM) |  | CC1=CC(=O)[C@@]2(O[C@H]2C(=O)CC(C)C)C(=O)N1
4 | 25 (≈ 99.1 µM) | 25 (≈ 99.1 µM) | 50 (≈ 198 µM) | > 100 | 50 (≈ 198 µM) | 50 (≈ 198 µM) | 50 (≈ 198 µM) | 25 (≈ 99.1 µM) | 3.1 (≈ 12.3 µM) | 6.3 (≈ 25 µM) | CC(C)CC(=O)C1OC12C(=O)CC(C)(C)CC2=O (stereo unspecified)
5 | > 100 | > 100 | 100 (≈ 398 µM) | > 100 | 100 (≈ 398 µM) | 12.5 (≈ 49.7 µM) | > 100 | 25 (≈ 99.5 µM) | 12.5 (≈ 49.7 µM) |  | CC1=CC(=O)[C@@]2(O[C@H]2C(=O)CC(C)C)C(=O)N1C
6 | 100 (≈ 421 µM) | > 100 | 33.9 (≈ 143 µM) | 50 (≈ 211 µM) | 4.7 (≈ 19.8 µM) | 4.7 (≈ 19.8 µM) | > 100 | 4.7 (≈ 19.8 µM) | 100 (≈ 421 µM) | > 100 | CC1=CC(=O)C2(OC2C(=O)CC(C)C)C(=O)N1 (stereo unspecified)
7 |  | 1.6 (≈ 5.21 µM) | 0.8 (≈ 2.6 µM) | > 100 | > 100 |  |  | 0.8 (≈ 2.6 µM) | 0.2 (≈ 0.651 µM) | 0.2 (≈ 0.651 µM) | CCCCCCCCCC(=O)[C@@H]1O[C@@]12C(=O)C=C(C)NC2=O
8 |  | 0.2 (≈ 0.651 µM) | 3.1 (≈ 10.1 µM) | > 100 | > 100 | 12.5 (≈ 40.7 µM) |  | 0.4 (≈ 1.3 µM) | 0.2 (≈ 0.651 µM) | 0.2 (≈ 0.651 µM) | CCCCCCCCCC(=O)[C@H]1O[C@@]12C(=O)C=C(C)NC2=O
9 | > 100 | > 100 | > 100 | > 100 | > 100 | > 100 | > 100 | > 100 | > 100 | > 100 | CC(=O)[C@@H]1O[C@@]12C(=O)C=C(C)NC2=O
10 | > 100 | > 100 | 50 (≈ 211 µM) | 50 (≈ 211 µM) | 6.3 (≈ 26.6 µM) | 3.1 (≈ 13.1 µM) | > 100 | 6.3 (≈ 26.6 µM) | 25 (≈ 105 µM) |  | CC1=CC(=O)[C@@]2(O[C@@H]2C(=O)CC(C)C)C(=O)N1
